SENP1 FRET inh – inhibitors of human SENP1 SUMO protease catalytic domain; recombinant SENP1 catalytic domain, CyPet-SUMO1-YPet FRET cleavage; inhibition, % at 10 µM; 360,000 tested, 0.21% active; AID 624204;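 active = inhibition at least 30% at 10 µM, raw YFP signal under a set limit, fluorescence ratio 0.5 to 1.5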
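Material – human SENP1 catalytic domain · Input – SENP1 enzyme, 20 pM final · Compound dosing – single concentration of 10 µM compound, 0.5% DMSO final · Timing – enzyme reaction for 50 min at room temperature, dark · Measured by – FRET fluorescence in CFP and YFP emission channels · Control set – no-enzyme wells low, DMSO-plus-enzyme wells high control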
SENP8 block-1 – inhibitors of human SENP8 protease; Q96LD8; purified SENP8, Z-RLRGG-aminoluciferin cleavage, luminescence; inhibition, % at 10 µM; 330,000 tested, 1.2% active; AID 2540; in the data active = inhibition above about 50%
SENP8 block-2 – blocks human SENP8 cleavage of Nedd8 substrate; Q96LD8; recombinant SENP8, Nedd8 substrate fluorescence; inhibition, % at 20 µM; 360,000 tested, 0.64% active; AID 602440; in the data active = inhibition mostly above about 40%, no sharp cut-off; inactive = mostly below about 27%
SENP6 inh – blocks the human protease SENP6; inhibition, % at 10 µM; Q9GZR1; Recombinant SENP6 catalytic domain, aminoluciferin luminescence; 330,000 tested, 1.8% active;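 active = inhibition above about 50% at the single tested dose, limit read from the data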
Target sequence (Q9GZR1 628-1112 limits assumed): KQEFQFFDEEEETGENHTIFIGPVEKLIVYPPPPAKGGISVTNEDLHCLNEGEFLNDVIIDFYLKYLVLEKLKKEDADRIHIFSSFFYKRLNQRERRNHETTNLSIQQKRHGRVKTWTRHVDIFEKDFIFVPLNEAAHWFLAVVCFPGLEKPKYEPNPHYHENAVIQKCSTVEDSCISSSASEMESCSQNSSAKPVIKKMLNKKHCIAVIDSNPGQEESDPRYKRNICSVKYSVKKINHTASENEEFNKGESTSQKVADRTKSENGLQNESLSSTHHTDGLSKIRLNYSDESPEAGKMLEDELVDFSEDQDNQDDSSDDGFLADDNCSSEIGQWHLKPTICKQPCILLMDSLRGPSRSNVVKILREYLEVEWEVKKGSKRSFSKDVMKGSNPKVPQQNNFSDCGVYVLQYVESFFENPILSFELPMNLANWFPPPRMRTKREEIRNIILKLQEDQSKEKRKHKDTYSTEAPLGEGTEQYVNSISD
Apaf1 inhib – blocks human Apaf-1 apoptosome activity. O14727. reconstituted apoptosome caspase-3 activity, DEVD-Rh110 fluorescence. inhibition, % at 20 µM. 330,000 tested, 0.71% active; active = inhibition of at least 40% at 20 µM
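Medium: Hepes buffer, pH 7.5 / System: biochemical Apaf-1 apoptosome reconstitution / Measured by: Rh110 fluorescence, excitation 480 nm, emission 540 nm / Times: compound with Apaf-1, dATP, procaspase-3 30 min, then 50 min reaction, room temperature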
SENP7 block – SENP7 protease inhibition; recombinant SENP7, Z-RLRGG-aminoluciferin luminescence, 40 min; inhibition, % at 5 µM; 330,000 tested, 1.5% active; AID 434973;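 active = inhibition above about 50% at the single test dose, limit read from the data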
Hits are given with their value; . = inactive; / = no result given. In the library only some 2.9% were active in any assay of this set; here they are far more common.

SMILES | SENP1 FRET inh | SENP8 block-1 | SENP8 block-2 | SENP6 inh | Apaf1 inhib | SENP7 block
COCCOCCn1c(/C=C/c2ccccc2)nc2ccccc21 | . | 61 | . | 74 | . | .
OC[C@@H]1CN(Cc2ccncc2)C[C@H](n2cnc3c(NCc4ccncc4)ncnc32)O1 | . | / | . | / | / | /
CC(=O)NN1C(=O)/C(=C\c2ccc(Br)o2)SC1=S | 55 | . | . | . | . | .
N#Cc1cc2c(nc1SCc1nc3ccccc3[nH]1)CCC2 | / | 54 | / | 81 | . | .
CN1CCc2c(sc(NC(=O)c3ccc(C(=O)c4ccccc4)cc3)c2C(N)=O)C1 | . | . | . | . | 43.7 | .
Cc1cc(-n2cnnn2)ccc1C(C)C | . | . | . | . | . | .
COc1ccc(CC2=C(O)c3ccccc3C(=O)C2=O)cc1 | . | . | 68 | . | . | .
CCOC(=O)N1CCN(C(=O)COC(=O)c2ccc(Cl)nc2)CC1 | . | . | . | . | . | .
O=C(COc1cc(Cl)c(Cl)cc1Cl)Nc1cccc(O)c1 | . | . | . | . | . | 63.4
CC(=O)Oc1cc(O)c2c(=O)c(OC(C)=O)c(-c3ccc(OC(C)=O)c(OC(C)=O)c3)oc2c1 | 51 | . | 40 | . | . | .
CC(C)N1CC(=O)N2CSCC2C1=O (centres undefined) | . | / | . | / | / | /
Cc1cc(/C=C\c2ccc3cc(N(C)C)ccc3[n+]2C)c(C)n1-c1ccccc1 | . | . | . | . | 43.3 | .
CCOC(=O)COc1ccc2c(=O)c(-c3ccccc3)coc2c1 | . | . | . | . | . | .
COc1ccc(N=Nc2c(N)nn(C)c2N)cc1 | . | / | 51 | / | / | /
COc1ccc(C2=NC(c3ccccc3)CO2)cc1 (centres undefined) | / | 63.2 | / | 69.9 | . | 50.5
O=C(O)CCC(=O)c1ccc2c(c1)OCCCO2 | . | . | . | . | . | .
COc1cccc(-c2cnc(C(O)c3ccc(CN4CCCC4)cc3)[nH]2)c1 (centres undefined) | . | / | . | / | / | /
O=C(Nc1cccc(NC(=O)c2ccc3c(c2)OCO3)c1)c1ccccc1 | . | . | . | . | . | .
CCn1c(SCC(=O)Nc2nccs2)nnc1-c1ccccc1 | . | . | . | . | . | .
Nc1nc2c(ncn2[C@@H]2O[C@H](CNCC3=Cc4cc(O)ccc4OC3)[C@@H](O)[C@H]2O)c(=O)[nH]1 | . | / | . | / | / | /
CC(C)NC(=O)C1(C)CN(S(C)(=O)=O)CC(=O)N1CCOc1ccccc1 (centres undefined) | . | / | . | / | / | /
O=c1oc(-c2ccc([N+](=O)[O-])cc2)nc2ccc(O)cc12 | . | 95 | . | 95 | . | 100
O=[N+]([O-])c1cccc(C2=NC(c3ccccc3)CO2)c1 (centres undefined) | . | . | . | . | . | .
CCN(Cc1ccncc1)C(=O)c1cc(COc2c(C)cccc2C)on1 | . | . | . | . | . | .
O=C(Nc1ncc([N+](=O)[O-])s1)c1cccc([N+](=O)[O-])c1 | . | 97.3 | . | 96.1 | . | 100.7
SMILES | SENP1 FRET inh | SENP8 block-1 | SENP8 block-2 | SENP6 inh | Apaf1 inhib | SENP7 block
CS(=O)(=O)N(CC(=O)N1CCc2ccccc2C1)Cc1ccccc1 | . | . | . | . | . | .
CC(C)N1CCc2c(sc(NC(=O)c3cc(-c4cccs4)nc4ccccc34)c2C(N)=O)C1 | . | . | . | . | 61.1 | .
COc1nnc(-c2ccc(N3CCOCC3)c(NC(=O)C3CCCCC3)c2)c2ccccc12 | . | . | . | . | . | .
Nc1nc(-c2ccccc2)cs1 | . | . | . | . | . | .
O=C1NC(=O)[C@@H]2C3c4ccccc4C=CN3[C@H](C(=O)c3cccs3)[C@H]12 (some centres undefined) | / | . | / | . | 47.4 | .
CCOc1ccc2cc(C3CC(c4ccco4)=NN3S(C)(=O)=O)c(Cl)nc2c1 (centres undefined) | . | . | . | . | . | .
O=C(CSc1nc2ccccc2c(=O)n1-c1ccc(F)cc1)NC1CCS(=O)(=O)C1 (centres undefined) | . | . | . | . | . | .
COc1ccc(CC(N)c2csc(NC(=O)c3cc(C(C)(C)C)oc3C)n2)cc1 (centres undefined) | . | / | . | / | / | /
O=C1CCC(C(=O)OCC(=O)N2N=C3/C(=C/c4ccccc4)CCCC3C2c2ccccc2)N1 (centres undefined) | . | . | . | . | 43 | .
O=[N+]([O-])C1=CC=C2C(=NC3(CCCCC3)N2O)C1=NC1CCCCC1 | . | . | . | . | . | .
Cc1c(C(=O)N(C)Cc2ccc(F)cc2)sc(=O)n1Cc1ccccc1C#N | . | / | . | / | / | /
O=C1C(=O)c2cccnc2-c2ncccc21 | 29 | / | 110 | / | / | /
COc1cccc(/C=N/NC(=O)c2cnn(-c3ccccc3)c2N)c1 | . | 71 | . | 83 | . | 81
COCOc1cccc(CN2CCC2(C)C(=O)Nc2cc(OC)ccc2OC)c1 (centres undefined) | . | / | . | / | / | /
Cc1ccc(F)cc1C(=O)N1CCCC(c2cc(C(=O)NCc3ccc(F)cc3)no2)C1 (centres undefined) | . | / | . | / | / | /
CCCCCCCCCCCC1=C(O)C(=O)C=C(O)C1=O | . | / | 46 | / | / | /
Cc1ccc(S(=O)(=O)N2Cc3ccccc3CC2C(=O)N(C)C)cc1 (centres undefined) | . | / | . | / | / | /
N#Cc1c(N)sc(=S)c2c1CCN(Cc1ccccc1)C2 | / | 96.4 | / | 94.2 | 95.5 | 79.1
CC(C(=O)O)N1C(=O)/C(=C/C=C/c2ccco2)SC1=S (centres undefined) | . | . | . | . | 47 | .
CCOc1ccc(/C=C2\SC(=S)N(NS(=O)(=O)c3ccc(C)cc3)C2=O)cc1OC | . | . | 43 | . | . | .
COc1ccc(C2C(=O)N(C3CCCCC3)CC(=O)N2Cc2ccc3c(c2)OCO3)cc1 (centres undefined) | . | . | . | 100 | . | .
O=C(c1[nH]c(C(F)(F)F)nc1-c1ccccc1)N1CCCN(Cc2ccc(F)cc2)CC1 | . | / | . | / | / | /
Cc1cc(OCc2nc3ccccc3s2)ccc1N | . | 54 | . | 70 | . | .
COC(=O)/C=C1\S/C(=N/N=C/c2ccc(Cl)cc2)NC1=O | . | . | 43 | . | . | .
CCCCOc1ccc(OCCCC)c2c1NC1(N2)C(=O)N(C(C)=O)c2ccccc21 | 45 | . | . | . | . | .
SMILES | SENP1 FRET inh | SENP8 block-1 | SENP8 block-2 | SENP6 inh | Apaf1 inhib | SENP7 block
COc1ccc(-c2nc3ccccn3c2C=O)cc1 | . | . | . | 62.2 | . | 55.4
COc1ccc(Cc2c(C(C)(C)C)nc3ccc(Cl)cn23)c(C)c1 | . | / | . | / | / | /
Cc1ccc(C(=O)NN2C(=O)/C(=C/c3cn(C)c4ccccc34)SC2=S)cc1 | . | / | 42.1 | / | / | /
Cc1noc(C)c1C(=O)Nc1nc2ccccc2s1 | . | 94 | . | 97 | . | 98
CCN1C(=O)/C(=C/C=C2\C=CN(CC)c3ccccc32)SC1=S | . | / | 64 | / | / | /
NC(c1csc(Nc2nncc3ccccc23)n1)C1CCCCC1 (centres undefined) | . | / | . | / | / | /
CCn1c2ccccc2c2cc(NC(=O)N3CCOCC3)ccc21 | 32 | . | . | . | . | .
Nc1nc2ccc(Cl)cc2cc1C(=O)NCCCN1CCOCC1 | . | / | . | / | / | /

Screening data as filed in PubChem.
